# Experimental data published in ChEMBL document CHEMBL1833837, “Tirucallane-type triterpenoids from Dysoxylum lenticellatum” (J Nat Prod, 2011).
# Calls of active or inactive are those of the source. No cut-off for these calls is given here.
# Experiments:
# SMMC-7721 = experiment: Cytotoxicity against human SMMC7721 cells by SRB assay; type: functional, cell-based
# How it was run: (§1)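 SRB assay on tumor cells. Three independent experiments, five replicate wells for each concentration. IC50 obtained by linear regression where applicable. Mitomycin served as positive control.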
# Aorta [1] = experiment: Vasodilatory activity in rat thoracic aorta assessed as relaxation of phenylephrine-induced precontraction at 10 ug/mL; type: functional; design: scale not given: the % may be the effect or the level left
# How it was run: (§2)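 Isolated thoracic aortic rings about 3 mm long, taken after pentobarbital anesthesia (60 mg/kg ip). Rings held in Krebs solution at pH 7.4 and 37 °C, gassed with 95% O2/5% CO2, for isometric tension recording. Equilibrated 1 h at 2 g resting tension, then challenged repeatedly with 80 mM KCl. Precontracted with 10^-6 M phenylephrine. Endothelium confirmed by >80% relaxation to 10^-6 M acetylcholine.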
# HL-60 = experiment: Cytotoxicity against human HL60 cells by SRB assay; type: functional, cell-based; how it was run: as §1
# Aorta [2] = experiment: Vasodilatory activity in rat thoracic aorta assessed as relaxation of phenylephrine-induced precontraction at 4 to 10 ug/mL; type: functional, tissue-based; how it was run: as §2
# [3] = Solubility of the compound; type: physicochemical
Compound,Activity (SMMC-7721),Activity (Aorta [1]),Activity (HL-60),Activity (Aorta [2]),solubility [3]
CC1(C)C(=O)CC[C@]2(C)[C@H]3CC[C@@]4(C)[C@H](C5=CC(=O)NC5=O)CC[C@]4(C)C3=CC[C@@H]12 [LAXIRACEMOSIN H],inactive,18.3%,inactive,,
COC(=O)[C@@H](CC(=O)[C@@H]1OC1(C)C)[C@@H]1CC[C@]2(C)C3=CC[C@H]4C(C)(C)C(=O)CC[C@]4(C)[C@H]3CC[C@@]12C,inactive,,inactive,,
CC(C)=C[C@@H]1C=C([C@@H]2CC[C@]3(C)C4=CC[C@H]5C(C)(C)C(=O)CC[C@]5(C)[C@H]4CC[C@@]23C)C(=O)O1,inactive,,inactive,,
CC1(C)O[C@H]1C(=O)C[C@H](C(=O)O)[C@@H]1CC[C@]2(C)C3=CC[C@H]4C(C)(C)C(=O)CC[C@]4(C)[C@H]3CC[C@@]12C,inactive,,inactive,inactive,
CC(C)=CC(=O)[C@@H](O)[C@H](C)[C@@H]1CC[C@]2(C)C3=CC[C@H]4C(C)(C)[C@@H](O)CC[C@]4(C)[C@H]3CC[C@@]12C,inactive,,inactive,inactive,
CCO[C@]1([C@@H]2OC2(C)C)CC([C@@H]2CC[C@]3(C)C4=CC[C@H]5C(C)(C)[C@H](O)CC[C@]5(C)[C@H]4CC[C@@]23C)CO1 (stereo partly drawn) [DYSOLENTICIN F],,,,inactive,Insoluble
CC(C)C(=O)C1(O)CC([C@@H]2CC[C@]3(C)C4=CC[C@H]5C(C)(C)C(=O)CC[C@]5(C)[C@H]4CC[C@@]23C)CO1 (mixture of isomers),inactive,,inactive,inactive,
CC1(C)[C@H](O)CC[C@]2(C)[C@H]3CC[C@@]4(C)[C@H](C5COC(=O)C5)CC[C@]4(C)C3=CC[C@@H]12 (stereo partly drawn),inactive,37.5%,inactive,,
CC1(C)[C@H](O)CC[C@]2(C)[C@H]3CC[C@@]4(C)[C@H]([C@H]5COC(=O)[C@@](O)(C(C)(C)O)C5)CC[C@]4(C)C3=CC[C@@H]12,inactive,,inactive,inactive,
CC1(C)C(=O)CC[C@]2(C)[C@H]3CC[C@@]4(C)[C@H](C5COC(=O)C5)CC[C@]4(C)C3=CC[C@@H]12 (stereo partly drawn),inactive,43.5%,inactive,,
CC1(C)[C@H](O)CC[C@]2(C)[C@H]3CC[C@@]4(C)[C@H](C5=CC(=O)NC5=O)CC[C@]4(C)C3=CC[C@@H]12 [DYSOLENTICIN J],inactive,87.4%,inactive,,
CC(=O)[C@@H]1CC[C@]2(C)C3=CC[C@H]4C(C)(C)C(=O)CC[C@]4(C)[C@H]3CC[C@@]12C [DYSOLENTICIN G],,,,,Insoluble
C[C@@H]([C@@H]1O[C@@H]1[C@@H]1OC1(C)C)[C@@H]1CC[C@]2(C)C3=CC[C@H]4C(C)(C)C(=O)CC[C@]4(C)[C@H]3CC[C@@]12C,inactive,,inactive,inactive,
CC1(C)C(=O)CC[C@]2(C)[C@H]3CC[C@@]4(C)[C@H](C5=CC(O)(CO)OC5=O)CC[C@]4(C)C3=CC[C@@H]12 (mixture of isomers) [DYSOLENTICIN C],,,,,Insoluble
CC(C)=CCC[C@H](C)[C@@H]1CC[C@]2(C)C3=CC[C@H]4C(C)(C)[C@@H](O)CC[C@]4(C)[C@H]3CC[C@@]12C,inactive,,inactive,inactive,
CC(C)C(=O)C1(O)CC([C@@H]2CC[C@]3(C)C4=CC[C@H]5C(C)(C)[C@H](O)CC[C@]5(C)[C@H]4CC[C@@]23C)CO1 (mixture of isomers),inactive,,inactive,inactive,
C[C@@H](CC(=O)[C@@H]1OC1(C)C)[C@@H]1CC[C@]2(C)C3=CC[C@H]4C(C)(C)C(=O)CC[C@]4(C)[C@H]3CC[C@@]12C,,,,inactive,Insoluble
